Reference: ChEMBL document CHEMBL4011622, “The Structure-Activity Relationship of a Tetrahydroisoquinoline Class of N-Methyl-d-Aspartate Receptor Modulators that Potentiates GluN2B-Containing N-Methyl-d-Aspartate Receptors” (J Med Chem, 2017)

Columns and labels:
[1] = molecular target: Glutamate NMDA receptor; Grin1/Grin2b (Rattus norvegicus, UniProt P35439+Q00960); assay: Positive allosteric modulation of recombinant rat GluN1/GluN2B receptor expressed in xenopus laevis oocyte assessed as potentiation of glutamate and glycine-induced current response at holding potential -40mV by two electrode voltage clamp method
Method in brief: (§1)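 Two-electrode voltage clamp at -40 mV, 23°C, pH 7.4 Ba²⁺ recording solution, on Xenopus oocytes expressing rat NMDA receptors. Currents were evoked by 100 µM glutamate plus 30 µM glycine, with compound co-applied (DMSO 0.05–0.5% final). Each compound used at least 4 oocytes from at least 2 frogs.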

[2] = molecular target: Glutamate NMDA receptor; Grin1/Grin2c (Rattus norvegicus) (UniProt P35439+Q00961); assay: Positive allosteric modulation of recombinant rat GluN1/GluN2C receptor expressed in xenopus laevis oocyte assessed as potentiation of glutamate and glycine-induced current response at 30 uM at holding potential -40mV by two electrode voltage clamp method relative to control; method in brief: as §1
[3] = molecular target: Ionotropic glutamate receptor NMDA 1/2D (Rattus norvegicus, UniProt P35439+Q62645); assay: Positive allosteric modulation of recombinant rat GluN1/GluN2D receptor expressed in xenopus laevis oocyte assessed as potentiation of glutamate and glycine-induced current response at holding potential -40mV by two electrode voltage clamp method; method in brief: as §1
[4] = molecular target: Glutamate NMDA receptor; Grin1/Grin2b (Rattus norvegicus) (UniProt P35439+Q00960); assay: Positive allosteric modulation of recombinant rat GluN1/GluN2B receptor expressed in xenopus laevis oocyte assessed as potentiation of glutamate and glycine-induced current response at 30 uM at holding potential -40mV by two electrode voltage clamp method relative to control
Method in brief: as §1, with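 “final). […]” for “final).”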

[5] = molecular target: Ionotropic glutamate receptor NMDA 1/2D (Rattus norvegicus) (UniProt P35439+Q62645); assay: Positive allosteric modulation of recombinant rat GluN1/GluN2D receptor expressed in xenopus laevis oocyte assessed as potentiation of glutamate and glycine-induced current response at 30 uM at holding potential -40mV by two electrode voltage clamp method relative to control; method in brief: as §1
[6] = molecular target: Glutamate NMDA receptor; Grin1/Grin2c (Rattus norvegicus, UniProt P35439+Q00961); assay: Positive allosteric modulation of recombinant rat GluN1/GluN2C receptor expressed in xenopus laevis oocyte assessed as potentiation of glutamate and glycine-induced current response at holding potential -40mV by two electrode voltage clamp method; method in brief: as §1

SMILES	EC50 [1] [nM]	Activity [2] [%]	Emax [2] [%]	EC50 [3] [nM]	Activity [4] [%]	Emax [4] [%]	Activity [5] [%]	Emax [5] [%]	EC50 [6] [nM]
COc1ccc(OCC2c3ccc(OC(C)C)cc3CCN2C(=O)c2cccc(C(F)(F)F)c2)cc1 (stereo unspecified)	6100	–	–	2700	–	–	–	–	1700
COc1ccc(OCC2c3ccc(OC(C)C)cc3CCN2C(=O)c2ccc(Cl)cc2)cc1 (stereo unspecified)	12000	251	290	11000	163	182	244	288	9500
CCOc1ccc(OCC2c3ccc(N4CCOCC4)cc3CCN2C(=O)c2cccc(Cl)c2)cc1 (stereo unspecified)	–	133	–	–	127	–	104	–	–
CCOc1ccc(OCC2c3ccc(OC(C)C)cc3CCN2C(=S)c2cccc(Br)c2)cc1 (stereo unspecified)	340	–	166	280	–	174	–	135	940
CCOc1ccc(OCC2c3ccc(OCC(C)C)cc3CCN2C(=O)c2cccc(F)c2)cc1 (stereo unspecified)	2500	309	325	3400	332	342	351	364	3100
CCOc1ccc(OCC2c3ccc(OC(C)C)cc3CCN2C(=O)c2cccc(C(F)(F)F)c2)cc1 (stereo unspecified)	2400	–	–	–	–	–	–	–	1300
COc1cccc(OCC2c3ccc(OC(C)C)cc3CCN2C(=O)c2cccc(Cl)c2)c1 (stereo unspecified)	–	132	132	5400	99	–	125	125	6200
COc1ccc(OCC2c3ccc(N(C)C)cc3CCN2C(=O)c2cccc(Cl)c2)cc1 (stereo unspecified)	–	288	315	4400	127	–	322	349	4000
CCC(CC)Oc1ccc2c(c1)CCN(C(=O)c1cccc(Cl)c1)C2COc1ccc(OC)cc1 (stereo unspecified)	1800	286	294	1700	331	344	381	390	1600
CC(C)Oc1ccc(OCC2c3ccc(OC(C)C)cc3CCN2C(=O)c2cccc(Cl)c2)cc1 (stereo unspecified)	3800	134	138	–	159	160	111	–	1700
CCOc1ccc(OCC2c3ccc(OCC)cc3CCN2C(=O)c2cccc(F)c2)cc1 (stereo unspecified)	–	77	–	–	94	–	67	–	–
CCOc1ccc(OCC2c3ccc(OC(C)C)cc3CCN2C(=O)c2ccc(F)cc2)cc1 (stereo unspecified)	–	107	–	–	118	–	90	–	–
COc1ccc(OCC2c3ccc(OC(C)C)cc3CCN2C(=O)c2cccc(O)c2)cc1 (stereo unspecified)	–	117	–	–	98	–	105	–	–
CCOc1ccc(OCC2c3ccc(OC(C)C)cc3CCN2C(=O)c2ccccc2Cl)cc1 (stereo unspecified)	–	93	–	–	67	–	79	–	–
COc1ccc(OCC2c3ccc(OC(C)C)cc3CCN2C(=O)c2cccc(F)c2)cc1 (stereo unspecified)	36000	–	–	–	–	–	–	–	–
CCOc1ccc(OCC2c3ccc(OC(C)C)cc3CCN2C(=O)c2cccc(-c3ccccc3)c2)cc1 (stereo unspecified)	–	92	–	–	112	–	92	–	–
CCOc1ccc(OCC2c3ccc(OC(C)C)cc3CCN2C(=O)c2cccc(C)c2)cc1 (stereo unspecified)	–	67	–	–	78	–	43	–	–

Results, then the molecule that gave them:

EC50 [1] [nM]	Activity [2] [%]	Emax [2] [%]	EC50 [3] [nM]	Activity [4] [%]	Emax [4] [%]	Activity [5] [%]	Emax [5] [%]	EC50 [6] [nM]	SMILES
9300	239	261	5100	138	141	333	363	4700	COc1ccc(OCC2c3ccc(NC(C)C)cc3CCN2C(=O)c2cccc(Cl)c2)cc1 (stereo unspecified)
–	105	–	–	106	–	107	–	–	COc1ccc(OCC2c3ccc(OC(C)C)cc3CCN2C(=O)c2cccc(N)c2)cc1 (stereo unspecified)
–	101	–	–	112	–	88	–	–	CCOc1ccc(OCC2c3ccc(OC(C)C)cc3CCN2C(=O)c2ccc(Cl)cc2)cc1 (stereo unspecified)
–	138	–	–	110	–	114	–	–	COc1ccc(OCC2c3ccc(OC(C)C)cc3CCN2C(=O)c2ccc(OC)cc2)cc1 (stereo unspecified)
1000	238	242	1500	294	293	342	351	1000	CCOc1ccc(OCC2c3ccc(OCC(C)C)cc3CCN2C(=O)c2cccc(Cl)c2)cc1 (stereo unspecified)
1500	–	–	1400	–	–	–	–	900	COc1ccc(OCC2c3ccc(OCC(C)C)cc3CCN2C(=O)c2cccc(Cl)c2)cc1 (stereo unspecified)
9300	273	342	22000	146	188	231	413	4700	COc1ccc(OCC2c3ccc(N4CCOCC4)cc3CCN2C(=O)c2cccc(Cl)c2)cc1 (stereo unspecified)
2200	159	162	2200	169	170	133	137	1300	CCOc1ccc(OCC2c3ccc(OC(C)C)cc3CCN2C(=O)c2ccc(F)c(Cl)c2)cc1 (stereo unspecified)
–	91	–	–	104	–	75	–	–	CCOc1ccc(OCC2c3ccc(OCC)cc3CCN2C(=O)c2cccc(Cl)c2)cc1 (stereo unspecified)
–	65	–	–	89	–	44	–	–	CCOc1ccc(OCC2c3ccc(OC(C)C)cc3CCN2C(=O)c2cccc(OC)c2)cc1 (stereo unspecified)
3400	133	135	–	136	137	98	–	1800	CCOc1ccc(OCC2c3ccc(OC(C)C)cc3CCN2C(=O)c2cccc(Br)c2)cc1 (stereo unspecified)
1500	–	132	–	–	157	–	–	920	CC(C)Oc1ccc(OCC2c3ccc(OC(C)C)cc3CCN2C(=O)c2cccc(C(F)(F)F)c2)cc1 (stereo unspecified)
–	285	293	3800	99	–	307	327	2400	COc1ccc(OCC2c3ccc(N(C)C)cc3CCN2C(=O)c2cccc(Br)c2)cc1 (stereo unspecified)
–	68	–	–	61	–	55	–	–	CCOc1ccc(OCC2c3ccc(OC(C)C)cc3CCN2C(=O)c2ccccc2F)cc1 (stereo unspecified)
7100	133	135	–	179	185	103	–	2700	CC(C)Oc1ccc(OCC2c3ccc(OC(C)C)cc3CCN2C(=O)c2cccc(F)c2)cc1 (stereo unspecified)
–	83	–	–	88	–	69	–	–	CCOc1ccc(OCC2c3ccc(OC(C)C)cc3CCN2C(=O)c2ccccc2)cc1 (stereo unspecified)
7200	104	–	–	147	152	91	–	–	CCOc1ccc(OCC2c3ccc(OC(C)C)cc3CCN2C(=O)c2cccc(F)c2)cc1 (stereo unspecified)
